The MIC is the lowest concentration that inhibits growth of the organism.

Values after ≈ are worked out from the molar mass of the structure shown. Active and inactive are the calls of the source. No cut-off for these calls is given here.

This is an account of results in ChEMBL document CHEMBL3124758, “Toward new classes of potent antibiotics: synthesis and antimicrobial activity of novel metallosaldach-imidazolium salts” (2014).

Assay [1] deals with Candida albicans. Kind of assay: Antifungal activity against Candida albicans NCIM 3100 after 72 hrs by broth micro-dilution method. It counts as functional. The method in brief:
(§1)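 Aqueous compound solutions, 2.5 to 20 mg/mL, 100 µL per 4 mm well in nutrient agar seeded from nutrient broth culture (1 cm3 broth with 9 cm3 agar at 45 °C). Plates incubated 72 h at 28 °C and clear-zone diameter measured. MIC taken from inhibition at four concentration levels. Duplicate, repeated twice, modal values. Amphotericin B standard.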
A general note: Broth dilution looks for growth in wells or tubes with falling amounts of substance.

The subject of assay [2] is Aspergillus flavus. Kind of assay: Antifungal activity against Aspergillus flavus after 72 hrs by broth micro-dilution method. Type of assay: functional. The procedure, abridged:
as §1

Assay [3] deals with Bacillus subtilis. Kind of assay: Antibacterial activity against Bacillus subtilis after 72 hrs by broth micro-dilution method. Type of assay: functional. The method in brief: (§2)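 Compounds dissolved in H2O and tested at 2.5, 5, 10 and 20 mg/mL. Each strain was seeded in 1 cm3 nutrient broth, mixed with 9 cm3 melted (45 °C) nutrient agar and poured; 4 mm wells were cut. 100 µL compound solution per well, incubated 72 h at 37 °C, and inhibition zone diameter measured. MIC derived from % inhibition at the four levels. Duplicate, repeated twice; modal values. Ampicillin reference.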

For assay [4], the system named is Staphylococcus aureus. Kind of assay: Antibacterial activity against Staphylococcus aureus ATCC 25923 after 72 hrs by broth micro-dilution method. It counts as functional. The conditions noted are these: ATCC 25923, 72 h. The procedure, abridged:
as §2

Assay [5] deals with Escherichia coli. Kind of assay: Antibacterial activity against Escherichia coli ATCC 25922 after 72 hrs by broth micro-dilution method. Particulars: ATCC 25922, 72 h.
The subject of assay [6] is Pseudomonas aeruginosa. Kind of assay: Antibacterial activity against Pseudomonas aeruginosa ATCC 27853 after 72 hrs by broth micro-dilution method. Particulars: ATCC 27853, 72 h.

As to `Cc1[nH]cc[n+]1Cc1ccc(O)c(/C=N/[C@@H]2CCCC[C@H]2/N=C/c2cc(C[n+]3cc[nH]c3C)ccc2O)c1.[Cl-].[Cl-]` (relative stereo), the MIC was above 250 µg/mL in assay [1] (NCIM 3100, 72 h); 17.5 µg/mL in assay [3]; 17.6 µg/mL in assay [4]; 17.1 µg/mL in assay [5]; above 10000 µg/mL in assay [6]. In addition, the MIC entry in assay [2] was “inactive”.

With `CCn1cc[n+](Cc2ccc(O)c(/C=N/[C@@H]3CCCC[C@H]3/N=C/c3cc(C[n+]4ccn(CC)c4)ccc3O)c2)c1.[Cl-].[Cl-]` (relative stereo), the minimal inhibitory concentration (MIC) in assay [1] (NCIM 3100, 72 h) was above 250 µg/mL; in assay [3], 15.2 µg/mL; in assay [4], above 250 µg/mL; in assay [5], above 250 µg/mL; in assay [6] it was above 10000 µg/mL. For the same molecule, the MIC result in assay [2] is “inactive”.

For `CCCCn1cc[n+](Cc2ccc(O)c(/C=N/[C@@H]3CCCC[C@H]3/N=C/c3cc(C[n+]4ccn(CCCC)c4)ccc3O)c2)c1.[Cl-].[Cl-]` (relative stereo), the MIC is above 250 µg/mL in assay [1] (NCIM 3100, 72 h); 11.2 µg/mL in assay [3]; 16.2 µg/mL in assay [4]; 16.7 µg/mL in assay [5]; above 5000 µg/mL in assay [6]. The MIC entry in assay [2] was “inactive”.

As for `Cc1[nH]cc[n+]1Cc1cc(/C=N/[C@@H]2CCCC[C@H]2/N=C/c2cc(C[n+]3cc[nH]c3C)cc(C(C)(C)C)c2O)c(O)c(C(C)(C)C)c1.[Cl-].[Cl-]` (relative stereo), the minimum inhibitory concentration (MIC) in assay [1] (NCIM 3100, 72 h) was 55.5 µg/mL; in assay [3], 12.1 µg/mL; in assay [4], 14.9 µg/mL; in assay [5], 13.3 µg/mL; in assay [6] it was above 10000 µg/mL. For the same molecule, in assay [2], the MIC entry was “inactive”.

`CCn1cc[n+](Cc2cc(/C=N/[C@@H]3CCCC[C@H]3/N=C/c3cc(C[n+]4ccn(CC)c4)cc(C(C)(C)C)c3O)c(O)c(C(C)(C)C)c2)c1.[Cl-].[Cl-]` (relative stereo): the minimum inhibitory concentration (MIC) was above 250 µg/mL in assay [1] (NCIM 3100, 72 h); 16 µg/mL in assay [3]; 18.4 µg/mL in assay [4]; above 250 µg/mL in assay [5]; above 10000 µg/mL in assay [6]. In addition, in assay [2], the MIC result was “inactive”.

With `CCCCn1cc[n+](Cc2cc(/C=N/[C@@H]3CCCC[C@H]3/N=C/c3cc(C[n+]4ccn(CCCC)c4)cc(C(C)(C)C)c3O)c(O)c(C(C)(C)C)c2)c1.[Cl-].[Cl-]` (relative stereo), the minimal inhibitory concentration (MIC) was 85.2 µg/mL in assay [1] (NCIM 3100, 72 h); 16.4 µg/mL in assay [3]; 16 µg/mL in assay [4]; 12.2 µg/mL in assay [5]; above 5000 µg/mL in assay [6]. The MIC result in assay [2] is “inactive”.

For `C[C@@H]1[C@H](O)[C@@H](C)/C=C/C=C/C=C/C=C/C=C/C=C/C=C/[C@H](O[C@@H]2O[C@H](C)[C@@H](O)[C@H](N)[C@@H]2O)C[C@@H]2O[C@](O)(C[C@@H](O)C[C@@H](O)[C@H](O)CC[C@@H](O)C[C@@H](O)CC(=O)O[C@H]1C)C[C@H](O)[C@H]2C(=O)O` [AMPHOTERICIN B], the minimal inhibitory concentration (MIC) is 80 µg/mL (≈ 86.6 µM) in assay [1] (NCIM 3100, 72 h) and 40 µg/mL (≈ 43.3 µM) in assay [2].

In the case of `CC1(C)S[C@@H]2[C@H](NC(=O)[C@H](N)c3ccccc3)C(=O)N2[C@H]1C(=O)O` [AMPICILLIN], the MIC entry in assay [1] and in assay [2] was “inactive” each time. For the same molecule, the minimal inhibitory concentration (MIC) in assay [3] was 20 µg/mL (≈ 57.2 µM); in assay [4], 12.5 µg/mL (≈ 35.8 µM); in assay [5] it was 15 µg/mL (≈ 42.9 µM); in assay [6] it was above 1000 µg/mL.
